Test results: ChEMBL document CHEMBL1123771, “Synthesis and structure-activity relationships of potent new angiotensin converting enzyme inhibitors containing saturated bicyclic amino acids” (J Med Chem, 1987)
pIC50: −log10 of the molar value.

Key:
[1] = biological target: T1, Angiotensin-converting enzyme (Rattus norvegicus, UniProt P47820); test: Inhibition of rat Angiotensin I converting enzyme (ACE), using Hip-Gly-Gly as synthetic substrate.
T1 sequence (P47820 whole entry): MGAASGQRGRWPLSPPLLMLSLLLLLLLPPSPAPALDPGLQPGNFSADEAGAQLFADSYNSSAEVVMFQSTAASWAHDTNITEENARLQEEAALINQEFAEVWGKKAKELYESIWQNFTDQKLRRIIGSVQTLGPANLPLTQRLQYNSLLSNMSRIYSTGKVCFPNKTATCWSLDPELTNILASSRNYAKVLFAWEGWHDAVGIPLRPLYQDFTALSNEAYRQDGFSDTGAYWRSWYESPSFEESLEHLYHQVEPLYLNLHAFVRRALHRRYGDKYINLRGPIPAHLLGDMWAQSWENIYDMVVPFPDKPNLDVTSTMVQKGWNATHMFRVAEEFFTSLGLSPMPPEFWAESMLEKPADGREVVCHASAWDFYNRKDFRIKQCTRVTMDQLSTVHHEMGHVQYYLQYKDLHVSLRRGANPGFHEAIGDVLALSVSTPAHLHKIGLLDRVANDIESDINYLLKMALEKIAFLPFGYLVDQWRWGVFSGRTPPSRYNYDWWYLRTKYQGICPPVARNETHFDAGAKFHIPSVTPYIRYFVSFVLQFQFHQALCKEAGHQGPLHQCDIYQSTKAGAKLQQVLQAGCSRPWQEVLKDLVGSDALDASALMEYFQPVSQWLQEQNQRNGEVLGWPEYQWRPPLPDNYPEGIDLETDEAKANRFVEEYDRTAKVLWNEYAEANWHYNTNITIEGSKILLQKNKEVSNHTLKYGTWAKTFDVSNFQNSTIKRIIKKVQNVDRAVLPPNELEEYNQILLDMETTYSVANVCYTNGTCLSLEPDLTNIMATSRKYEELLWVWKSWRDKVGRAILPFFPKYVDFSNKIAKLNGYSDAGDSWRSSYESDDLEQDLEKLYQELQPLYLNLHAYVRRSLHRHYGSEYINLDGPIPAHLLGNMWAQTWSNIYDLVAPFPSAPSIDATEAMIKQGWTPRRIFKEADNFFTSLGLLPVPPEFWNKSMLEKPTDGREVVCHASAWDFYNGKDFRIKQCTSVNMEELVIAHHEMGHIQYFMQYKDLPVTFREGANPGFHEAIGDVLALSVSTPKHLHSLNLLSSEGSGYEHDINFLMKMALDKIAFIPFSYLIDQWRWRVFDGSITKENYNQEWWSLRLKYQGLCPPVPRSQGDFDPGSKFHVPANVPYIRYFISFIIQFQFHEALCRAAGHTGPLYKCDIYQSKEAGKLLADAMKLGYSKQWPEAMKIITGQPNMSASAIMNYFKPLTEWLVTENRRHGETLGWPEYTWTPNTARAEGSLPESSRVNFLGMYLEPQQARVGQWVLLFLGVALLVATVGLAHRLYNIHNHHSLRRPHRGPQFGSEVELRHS
In short: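 Radioassay of converting-enzyme activity with Hip-Gly-Gly as substrate; compounds dissolved at 2–5 mg/mL in Me2SO, then diluted to test concentrations in pH 8 buffer (0.05 M Hepes, 0.1 M NaCl, 0.6 M Na2SO4).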

[2] = tested on: Rattus norvegicus; test: Mean aortic base line blood pressure in conscious renal 2-kidney/1-clip goldblatt hypertensive rat at a dose 30 mg/kg administered orally; assay type: functional, Artery; details: route oral
[3] = tested on: Rattus norvegicus; test: Maximum change in mean aortic blood pressure in conscious renal 2-kidney/1-clip goldblatt hypertensive rat at a dose 30 mg/kg administered orally at 8h; 3 animals tested; assay type: functional, Artery; details: route oral
In short: (§1)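 Male Sprague–Dawley rats made hypertensive at 4 weeks old by silver clip (0.2-mm gap) on left renal artery, contralateral kidney intact; 4–8 weeks development, cannulated (280–320 g), only mean aortic pressure >160 mmHg used. Oral dosing; 1-min running-average aortic pressure and heart rate logged every 30 min; maximum change from base line, mean ± SEM.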

[4] = tested on: Rattus norvegicus; test: Mean aortic base line blood pressure in conscious renal 2-kidney/1-clip goldblatt hypertensive rat at a dose 3 mg/kg administered orally; assay type: functional, Artery; details: route oral
In short: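 Male Sprague–Dawley rats, 4 weeks old, given a silver clip (0.2-mm gap) on the left renal artery with the other kidney intact. Hypertension developed over 4–8 weeks, then rats (280–320 g) were aortic-cannulated; only those with mean pressure >160 mmHg were used. Oral dosing. One-minute running averages were logged every 30 min. Results are mean ± 1 SEM, from 3–5 rats.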

[5] = tested on: Rattus norvegicus; test: Maximum change in mean aortic blood pressure in conscious renal 2-kidney/1-clip goldblatt hypertensive rat at a dose 3 mg/kg administered orally at 6 h; 4 animals tested; assay type: functional, Artery; details: route oral
[6] = tested on: Rattus norvegicus; test: Maximum change in mean aortic blood pressure in conscious renal 2-kidney/1-clip goldblatt hypertensive rat at a dose 30 mg/kg administered orally at 6 h; 3 animals tested; assay type: functional, Artery; details: route oral; in short: as §1

Compound	pIC50 [1]	also measured
CCOC(=O)C(CCc1ccccc1)N1C(=O)C2CC3CCCCC3N2C(=O)C1C (centres undefined)	< 4.00	–
O=C(O)[C@@H]1CCCN1C(=O)CCS	6.09	–
O=C(O)[C@@H]1C[C@@H]2CCCC[C@@H]2N1C(=O)CCS (stereo in doubt; 8d)	8.19	–
O=C(O)[C@@H]1CCC(=O)N1C(=O)CCS	6.02	–
CC(CSC(=O)c1ccccc1)C(=O)N1[C@H](C(=O)O)C[C@@H]2CCCC[C@@H]21 (some centres undefined)	6.27	–
CC(=O)SCC(C)C(=O)N1[C@H](C(=O)O)C[C@@H]2CCCC[C@@H]21 (stereo in doubt; 9b)	4.46	–
O=C(O)C1Cc2ccccc2N1C(=O)CCS (centres undefined)	6.85	–
CC(CS)C(=O)N1C(=O)CCC1C(=O)O (centres undefined)	8.03	Mean aortic blood pressure [2]: 185 mmHg; Mean aortic blood pressure [3]: -48 mmHg
CC(=O)SCCC(=O)N1[C@H](C(=O)O)C[C@@H]2CCCC[C@@H]21 (stereo in doubt; 8c)	6.32	–
O=C1SCCC(=O)N2C1CC1CCCCC12 (centres undefined)	8.15	–
CCOC(=O)C(CCc1ccccc1)NC(C)C(=O)N1[C@H](C(=O)O)C[C@@H]2CCCC[C@@H]21.Cl (stereo in doubt; 17a)	–	Mean aortic blood pressure [4]: 199 mmHg; Mean aortic blood pressure [5]: -87 mmHg
CC(CS)C(=O)N1[C@H](C(=O)O)C[C@@H]2CCCC[C@@H]21 (stereo in doubt; 9d)	5.96	–
CC(CS)C(=O)N1[C@H](C(=O)O)C[C@@H]2CCCC[C@@H]21 (stereo in doubt; 9f)	8.28	Mean aortic blood pressure ([2]; 30 mg/kg): 193 mmHg; Mean aortic blood pressure [6]: -72 mmHg
CC(=O)SCCC(=O)N1[C@H](C(=O)O)C[C@@H]2CCCC[C@@H]21 (stereo in doubt; 8a)	6.25	–
